# From ChEMBL document CHEMBL5696442, “Discovery of type II inhibitors of TGFβ-activated kinase 1 (TAK1) and mitogen-activated protein kinase kinase kinase kinase 2 (MAP4K2)” (J Med Chem, 2015)
# Active and inactive are the calls of the source. The calls are words filed in the database; no cut-off is given here.
# How the values were obtained:
# [1] = molecular target: Ribosomal protein S6 kinase alpha-3 (Homo sapiens) (UniProt P51812); assay: Inhibition of RSK2 domain2 Lys2 labeling site harbouring DLKPSNILYVDESGNPESIR in human Huh-7 cells at 1 uM by KiNativ Profiling analysis relative to control; assay type: cell-based
# Chain of Ribosomal protein S6 kinase alpha-3 (Homo sapiens) (P51812 whole entry, the tested form may be a part, canonical isoform): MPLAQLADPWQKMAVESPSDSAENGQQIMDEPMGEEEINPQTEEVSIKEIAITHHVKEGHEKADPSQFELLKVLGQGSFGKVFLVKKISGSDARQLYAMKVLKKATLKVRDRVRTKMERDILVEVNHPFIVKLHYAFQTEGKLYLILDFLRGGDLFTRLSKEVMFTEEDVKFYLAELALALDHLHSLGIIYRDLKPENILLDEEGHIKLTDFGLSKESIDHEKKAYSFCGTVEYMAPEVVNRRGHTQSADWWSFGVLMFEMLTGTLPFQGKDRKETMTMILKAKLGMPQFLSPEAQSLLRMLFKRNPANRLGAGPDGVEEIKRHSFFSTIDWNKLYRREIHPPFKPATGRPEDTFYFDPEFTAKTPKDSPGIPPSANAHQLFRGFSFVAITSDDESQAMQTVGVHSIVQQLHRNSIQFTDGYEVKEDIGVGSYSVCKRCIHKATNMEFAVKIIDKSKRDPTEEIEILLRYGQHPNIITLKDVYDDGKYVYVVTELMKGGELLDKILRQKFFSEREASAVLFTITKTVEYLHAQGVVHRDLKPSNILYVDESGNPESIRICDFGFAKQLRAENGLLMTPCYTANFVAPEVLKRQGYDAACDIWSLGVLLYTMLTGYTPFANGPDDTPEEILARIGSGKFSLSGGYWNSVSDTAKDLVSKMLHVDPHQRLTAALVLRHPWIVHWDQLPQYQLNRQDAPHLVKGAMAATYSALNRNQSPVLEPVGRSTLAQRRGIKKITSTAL
# [2] = molecular target: Phosphatidylinositol 4,5-bisphosphate 3-kinase catalytic subunit beta isoform (Homo sapiens) (UniProt P42338); assay: Inhibition of PIK3CB ATP labeling site harbouring VFGEDSVGVIFKNGDDLRQDMLTLQMLR in human Huh-7 cell lysate at 1 uM by KiNativ Profiling analysis relative to control; assay type: subcellular
# [3] = molecular target: MAP/microtubule affinity-regulating kinase 3 (Homo sapiens) (UniProt P27448); assay: Inhibition of MARK3 Lys2 labeling site in human Huh-7 cells at 1 uM by KiNativ Profiling analysis relative to control; assay type: cell-based
# [4] = molecular target: Rho-associated protein kinase 2 (Homo sapiens) (UniProt O75116); assay: Inhibition of ROCK2 Lys2 labeling site in human A-375 cells at 0.5 uM by KiNativ Profiling analysis relative to control; assay type: cell-based
# Chain of Rho-associated protein kinase 2 (Homo sapiens) (O75116 whole entry, looked up): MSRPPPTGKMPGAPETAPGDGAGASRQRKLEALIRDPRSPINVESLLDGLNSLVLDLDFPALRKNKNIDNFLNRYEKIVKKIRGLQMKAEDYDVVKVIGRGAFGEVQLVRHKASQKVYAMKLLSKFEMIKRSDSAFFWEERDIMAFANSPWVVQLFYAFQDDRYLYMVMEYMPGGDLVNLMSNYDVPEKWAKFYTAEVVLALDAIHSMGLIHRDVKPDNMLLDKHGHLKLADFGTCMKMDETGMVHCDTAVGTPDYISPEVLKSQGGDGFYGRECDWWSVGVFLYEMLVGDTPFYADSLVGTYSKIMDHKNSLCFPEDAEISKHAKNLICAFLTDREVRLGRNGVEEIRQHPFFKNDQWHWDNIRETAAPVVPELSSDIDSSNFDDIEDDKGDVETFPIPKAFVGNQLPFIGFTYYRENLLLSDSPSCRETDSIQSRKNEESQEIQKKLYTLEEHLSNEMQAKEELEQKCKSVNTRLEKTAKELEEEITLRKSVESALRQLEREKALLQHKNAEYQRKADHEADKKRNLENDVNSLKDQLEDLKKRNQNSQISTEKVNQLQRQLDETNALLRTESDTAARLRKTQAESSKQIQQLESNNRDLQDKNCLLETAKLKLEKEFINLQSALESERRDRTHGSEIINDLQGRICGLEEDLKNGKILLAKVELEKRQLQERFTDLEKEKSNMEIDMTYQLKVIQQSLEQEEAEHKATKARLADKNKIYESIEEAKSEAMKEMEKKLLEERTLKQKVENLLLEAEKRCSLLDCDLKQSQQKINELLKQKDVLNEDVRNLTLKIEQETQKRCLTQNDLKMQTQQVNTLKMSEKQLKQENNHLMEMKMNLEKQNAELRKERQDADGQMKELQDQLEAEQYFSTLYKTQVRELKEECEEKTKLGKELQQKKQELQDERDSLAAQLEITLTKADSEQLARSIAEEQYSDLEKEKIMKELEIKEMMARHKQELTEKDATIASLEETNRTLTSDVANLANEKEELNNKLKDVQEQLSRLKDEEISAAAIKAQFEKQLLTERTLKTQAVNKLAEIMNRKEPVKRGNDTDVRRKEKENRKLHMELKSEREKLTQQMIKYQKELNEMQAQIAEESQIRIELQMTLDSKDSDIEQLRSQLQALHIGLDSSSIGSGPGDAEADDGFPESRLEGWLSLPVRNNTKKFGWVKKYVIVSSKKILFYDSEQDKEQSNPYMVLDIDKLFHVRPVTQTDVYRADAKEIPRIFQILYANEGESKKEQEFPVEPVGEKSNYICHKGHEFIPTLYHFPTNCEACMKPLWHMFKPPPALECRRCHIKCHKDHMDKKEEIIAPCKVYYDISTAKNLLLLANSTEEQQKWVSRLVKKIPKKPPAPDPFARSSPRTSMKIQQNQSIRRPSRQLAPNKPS
# Outline: (§1)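 Live A375 melanoma cells treated with compound at 5 or 0.5 μM, then lysed. Lysate kinases were labeled with a lysine-reactive ATP or ADP-biotin probe. Inhibition was read as protection of labeling sites from the probe.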
# [5] = molecular target: Cyclin-dependent kinase 7 (Homo sapiens) (UniProt P50613); assay: Inhibition of CDK7 (unknown origin) at 10 uM by Ambit Kinomescan binding assay relative to control
# Chain of Cyclin-dependent kinase 7 (Homo sapiens) (P50613 whole entry): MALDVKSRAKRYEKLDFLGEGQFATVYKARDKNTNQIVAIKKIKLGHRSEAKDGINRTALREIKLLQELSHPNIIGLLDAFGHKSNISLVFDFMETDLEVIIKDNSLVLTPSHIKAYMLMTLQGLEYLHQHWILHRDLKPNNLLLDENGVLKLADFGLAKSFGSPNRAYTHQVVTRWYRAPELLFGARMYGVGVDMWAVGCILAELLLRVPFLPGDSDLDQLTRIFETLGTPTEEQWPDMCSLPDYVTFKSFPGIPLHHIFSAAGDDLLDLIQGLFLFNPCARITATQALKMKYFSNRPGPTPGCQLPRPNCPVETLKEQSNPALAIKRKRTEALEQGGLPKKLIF
# [6] = molecular target: Casein kinase II subunit alpha (Homo sapiens) (UniProt P68400); assay: Inhibition of CK2a1 in human Huh-7 cells at 10 uM by KiNativ Profiling analysis relative to control; assay type: cell-based
# Chain of Casein kinase II subunit alpha (Homo sapiens) (P68400 whole entry, looked up): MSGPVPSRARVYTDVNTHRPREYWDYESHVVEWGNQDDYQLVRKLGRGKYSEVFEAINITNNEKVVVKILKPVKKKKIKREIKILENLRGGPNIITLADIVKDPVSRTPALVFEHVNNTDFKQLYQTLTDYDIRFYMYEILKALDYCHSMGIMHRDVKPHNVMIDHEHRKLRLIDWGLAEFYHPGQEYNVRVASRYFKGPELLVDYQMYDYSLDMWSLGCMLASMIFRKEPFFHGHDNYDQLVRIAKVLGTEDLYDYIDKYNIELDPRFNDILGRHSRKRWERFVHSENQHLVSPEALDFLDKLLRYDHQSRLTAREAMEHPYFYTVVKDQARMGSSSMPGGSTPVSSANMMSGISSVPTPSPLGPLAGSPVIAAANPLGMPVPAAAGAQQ
# [7] = molecular target: Cyclin-dependent kinase 20 (Homo sapiens) (UniProt Q8IZL9); assay: Inhibition of CCRK Lys2 labeling site in human A-375 cells at 5 uM by KiNativ Profiling analysis relative to control; assay type: cell-based
# Chain of Cyclin-dependent kinase 20 (Homo sapiens) (Q8IZL9 whole entry): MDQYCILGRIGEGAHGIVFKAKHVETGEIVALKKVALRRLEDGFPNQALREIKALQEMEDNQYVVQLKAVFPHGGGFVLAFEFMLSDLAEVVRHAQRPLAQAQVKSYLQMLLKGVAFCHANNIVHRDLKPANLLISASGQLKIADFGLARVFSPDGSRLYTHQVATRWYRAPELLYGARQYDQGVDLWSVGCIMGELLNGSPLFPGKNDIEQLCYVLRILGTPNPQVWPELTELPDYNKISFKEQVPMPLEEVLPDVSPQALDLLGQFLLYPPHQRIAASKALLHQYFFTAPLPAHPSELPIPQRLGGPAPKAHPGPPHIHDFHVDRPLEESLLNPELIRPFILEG
# [8] = molecular target: Cyclin-dependent kinase 13 (Homo sapiens) (UniProt Q14004); assay: Inhibition of CHED K2 labeling site in human Huh-7 cells at 1 uM by KiNativ Profiling analysis relative to control; assay type: cell-based
# Chain of Cyclin-dependent kinase 13 (Homo sapiens) (Q14004 whole entry, looked up, the tested form may be a part): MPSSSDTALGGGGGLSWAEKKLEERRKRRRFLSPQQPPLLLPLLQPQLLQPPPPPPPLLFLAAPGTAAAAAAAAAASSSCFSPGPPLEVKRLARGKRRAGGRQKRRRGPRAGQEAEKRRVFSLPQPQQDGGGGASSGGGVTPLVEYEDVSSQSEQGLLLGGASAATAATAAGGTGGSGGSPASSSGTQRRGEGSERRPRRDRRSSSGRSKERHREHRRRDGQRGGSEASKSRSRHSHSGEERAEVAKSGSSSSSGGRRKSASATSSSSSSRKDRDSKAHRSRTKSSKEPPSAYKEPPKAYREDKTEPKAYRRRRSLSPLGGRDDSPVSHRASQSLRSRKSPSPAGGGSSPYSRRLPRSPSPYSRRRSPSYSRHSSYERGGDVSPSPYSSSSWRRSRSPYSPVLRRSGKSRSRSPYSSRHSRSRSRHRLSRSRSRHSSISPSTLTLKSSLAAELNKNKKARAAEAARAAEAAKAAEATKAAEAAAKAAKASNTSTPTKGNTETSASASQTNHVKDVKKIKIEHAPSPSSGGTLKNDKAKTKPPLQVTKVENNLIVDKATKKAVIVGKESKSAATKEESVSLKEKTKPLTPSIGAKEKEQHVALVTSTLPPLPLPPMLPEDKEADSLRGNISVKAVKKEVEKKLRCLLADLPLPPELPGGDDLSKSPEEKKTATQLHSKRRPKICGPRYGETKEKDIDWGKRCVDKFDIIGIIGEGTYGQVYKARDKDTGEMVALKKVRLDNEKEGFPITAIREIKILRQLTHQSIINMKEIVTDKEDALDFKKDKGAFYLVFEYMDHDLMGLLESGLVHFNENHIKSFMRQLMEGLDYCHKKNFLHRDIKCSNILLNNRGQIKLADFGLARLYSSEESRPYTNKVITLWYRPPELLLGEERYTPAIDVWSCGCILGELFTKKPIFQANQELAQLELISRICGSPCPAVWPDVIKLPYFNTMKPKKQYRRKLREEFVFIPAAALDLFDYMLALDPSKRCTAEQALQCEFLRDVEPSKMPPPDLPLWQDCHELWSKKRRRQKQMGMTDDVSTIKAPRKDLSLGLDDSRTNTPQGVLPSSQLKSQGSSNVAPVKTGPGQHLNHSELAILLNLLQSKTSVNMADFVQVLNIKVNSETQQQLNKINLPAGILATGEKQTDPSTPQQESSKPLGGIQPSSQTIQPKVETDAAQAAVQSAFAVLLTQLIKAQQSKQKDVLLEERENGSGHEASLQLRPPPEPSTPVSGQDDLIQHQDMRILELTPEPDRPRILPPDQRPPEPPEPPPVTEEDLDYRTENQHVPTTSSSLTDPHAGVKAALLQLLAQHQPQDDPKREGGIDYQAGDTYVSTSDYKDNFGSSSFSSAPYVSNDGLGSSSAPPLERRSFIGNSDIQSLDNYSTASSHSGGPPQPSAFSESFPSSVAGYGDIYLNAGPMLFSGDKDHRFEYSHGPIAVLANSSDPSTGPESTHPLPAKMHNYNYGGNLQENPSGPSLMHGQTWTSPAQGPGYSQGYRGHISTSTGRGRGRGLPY
# [9] = molecular target: Ribosomal protein S6 kinase alpha-1 (Homo sapiens) (UniProt Q15418); assay: Inhibition of C-terminal RPS6KA1 kinase domain 2 (unknown origin) at 10 uM by Ambit Kinomescan binding assay
# [10] = molecular target: Serine/threonine-protein kinase SMG1 (Homo sapiens) (UniProt Q96Q15); assay: Inhibition of SMG1 ATP labeling site harbouring DTVTIHSVGGTITILPTKTKPK in human A-375 cells at 0.05 uM by KiNativ Profiling analysis relative to control; assay type: cell-based
# [11] = molecular target: Serine/threonine-protein kinase BRSK1 (Homo sapiens) (UniProt Q8TDC3); assay: Inhibition of BRSK1 (unknown origin) at 10 uM by Ambit Kinomescan binding assay
# [12] = molecular target: T1, Serine/threonine-protein kinase TBK1 (Homo sapiens) (UniProt Q9UHD2); assay: Inhibition of TBK1 K2 labeling site in human Huh-7 cells at 1 uM by KiNativ Profiling analysis relative to control; assay type: cell-based
# T1 sequence (whole entry): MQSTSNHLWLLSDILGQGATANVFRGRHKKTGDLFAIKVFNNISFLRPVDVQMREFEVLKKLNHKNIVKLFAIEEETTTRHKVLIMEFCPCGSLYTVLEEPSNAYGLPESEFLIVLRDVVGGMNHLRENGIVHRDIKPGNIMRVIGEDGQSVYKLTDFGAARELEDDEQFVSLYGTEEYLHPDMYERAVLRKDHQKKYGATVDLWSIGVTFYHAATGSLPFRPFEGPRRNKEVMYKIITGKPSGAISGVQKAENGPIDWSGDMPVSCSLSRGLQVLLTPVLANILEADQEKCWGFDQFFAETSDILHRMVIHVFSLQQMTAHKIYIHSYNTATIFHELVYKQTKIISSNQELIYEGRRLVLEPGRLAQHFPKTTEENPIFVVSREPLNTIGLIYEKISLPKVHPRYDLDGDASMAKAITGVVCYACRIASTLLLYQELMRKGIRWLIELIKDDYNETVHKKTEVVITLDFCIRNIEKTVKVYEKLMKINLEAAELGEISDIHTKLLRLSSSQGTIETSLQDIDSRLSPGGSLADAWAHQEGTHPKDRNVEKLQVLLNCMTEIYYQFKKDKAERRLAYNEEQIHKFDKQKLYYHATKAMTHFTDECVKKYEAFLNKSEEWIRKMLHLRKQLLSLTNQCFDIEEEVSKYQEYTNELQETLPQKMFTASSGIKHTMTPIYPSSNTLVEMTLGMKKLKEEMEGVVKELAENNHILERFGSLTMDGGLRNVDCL
# [13] = molecular target: Tyrosine-protein kinase JAK3 (Homo sapiens) (UniProt P52333); assay: Inhibition of JAK3 JH1 catalytic domain (unknown origin) at 1 uM by Ambit Kinomescan binding assay relative to control
# [14] = molecular target: Cyclin-dependent kinase 11B (Homo sapiens) (UniProt P21127); assay: Inhibition of CDK11 (unknown origin) at 1 uM by Ambit Kinomescan binding assay relative to control
# [15] = molecular target: eIF-2-alpha kinase GCN2 (Homo sapiens) (UniProt Q9P2K8); assay: Inhibition of GCN2 domain2 Lys1 labeling site in human A-375 cells at 0.05 uM by KiNativ Profiling analysis relative to control; assay type: cell-based
# [16] = molecular target: Ribosomal protein S6 kinase beta-1 (Homo sapiens) (UniProt P23443); assay: Inhibition of S6K1 (unknown origin) at 1 uM by Ambit Kinomescan binding assay relative to control
# [17] = molecular target: Ribosomal protein S6 kinase alpha-3 (Homo sapiens) (UniProt P51812); assay: Inhibition of RSK2 domain1 Lys2 labeling site harbouring DLKPENILLDEEGHIKLTDFGLSK in human A-375 cells at 5 uM by KiNativ Profiling analysis relative to control; assay type: cell-based; outline: as §1
smiles,measurement,setting,value
CNc1cc(Oc2cc(C(=O)Nc3cc(N4CCN(C)CC4)cc(C(F)(F)F)c3)ccc2C)ncn1,inhibition,[1],11.7%
same,inhibition,[2],15.8%
same,inhibition,[3],11.3%
CCN1CCN(Cc2ccc(NC(=O)c3ccc(C)c(Oc4ccnc5[nH]ccc45)c3)cc2C(F)(F)F)CC1,inhibition,[4],2.3%
same,inhibition,[5],2.4%
same,inhibition,[6],12.3%
same,inhibition,[7],4.5%
same,inhibition,[8],inactive
same,inhibition,[9],inactive
same,inhibition,[10],2.3%
same,inhibition,[11],inactive
same,inhibition,[12],17.7%
CCN1CCN(Cc2ccc(NC(=O)c3ccc(C)c(/C=C/c4cnc5[nH]ccc5c4OC)c3)cc2C(F)(F)F)CC1,inhibition,[13],55%
same,inhibition,[14],27%
same,inhibition,[15],4.6%
same,inhibition,[16],46%
same,inhibition,[17],-4.9%
